Values after ≈ are worked out from the molar mass of the structure shown.
Assays:
Type in all cases: functional
Staphylococcus aureus [1] = assay: Antibacterial activity against Staphylococcus aureus ATCC 25923 by microbroth dilution technique
Procedure, shortened: (§1)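 Read-out was the minimum inhibitory concentration (MIC), found by broth microdilution.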

Staphylococcus aureus [2] = assay: Antibacterial activity against methicillin-susceptible Staphylococcus aureus ATCC 29213 by microbroth dilution technique; procedure, shortened: as §1
Staphylococcus aureus [3] = assay: Antibacterial activity against methicillin-resistant Staphylococcus aureus ATCC 43300 by microbroth dilution technique
[4] = tested on: Staphylococcus epidermidis; assay: Antibacterial activity against Staphylococcus epidermidis ATCC 12228 by microbroth dilution technique; procedure, shortened: as §1
Escherichia coli [5] = assay: Antibacterial activity against Escherichia coli ATCC 25922 by microbroth dilution technique; procedure, shortened: as §1
Escherichia coli [6] = assay: Antibacterial activity against Escherichia coli ATCC 35218 by microbroth dilution technique; procedure, shortened: as §1

SMILES | MIC (Staphylococcus aureus [1]) | MIC (Staphylococcus aureus [2]) | MIC (Staphylococcus aureus [3]) | MIC [4] | MIC (Escherichia coli [5]) | MIC (Escherichia coli [6])
CCCC[C@H](CN(O)C=O)C(=O)N1CC=C[C@H]1C(=O)Nc1ccccn1 | 0.125 µg/mL (≈ 0.347 µM) | 1 µg/mL (≈ 2.77 µM) | 0.125 µg/mL (≈ 0.347 µM) | 0.5 µg/mL (≈ 1.39 µM) | > 64 µg/mL | 32 µg/mL (≈ 88.8 µM)
CCCC[C@H](CN(O)C=O)C(=O)N1CC=C[C@H]1C(=O)Nc1ccc(F)cn1 | 0.5 µg/mL (≈ 1.32 µM) | 1 µg/mL (≈ 2.64 µM) | 0.25 µg/mL (≈ 0.661 µM) | 0.5 µg/mL (≈ 1.32 µM) | > 64 µg/mL | 64 µg/mL (≈ 169 µM)
CCCC[C@H](CN(O)C=O)C(=O)N1CC=C[C@H]1C(=O)Nc1ccc(F)c[n+]1[O-] | 0.5 µg/mL (≈ 1.27 µM) | 1 µg/mL (≈ 2.54 µM) | 0.5 µg/mL (≈ 1.27 µM) | 1 µg/mL (≈ 2.54 µM) | > 64 µg/mL | 64 µg/mL (≈ 162 µM)
CCCC[C@H](CN(O)C=O)C(=O)N1CC=C[C@H]1C(=O)Nc1ncc(C)s1 | 0.0625 µg/mL (≈ 0.164 µM) | 0.25 µg/mL (≈ 0.657 µM) | 0.125 µg/mL (≈ 0.329 µM) | 0.25 µg/mL (≈ 0.657 µM) | 32 µg/mL (≈ 84.1 µM) | 16 µg/mL (≈ 42.1 µM)
CCCC[C@H](CN(O)C=O)C(=O)N1CC=C[C@H]1C(=O)N1CCOCC1 | > 64 µg/mL | > 64 µg/mL | 32 µg/mL (≈ 90.5 µM) | > 64 µg/mL | > 64 µg/mL | > 64 µg/mL
CCCC[C@H](CN(O)C=O)C(=O)N1CC=C[C@H]1C(=O)NC1CC1 | 64 µg/mL (≈ 198 µM) | 32 µg/mL (≈ 99 µM) | 2 µg/mL (≈ 6.18 µM) | 4 µg/mL (≈ 12.4 µM) | 64 µg/mL (≈ 198 µM) | 32 µg/mL (≈ 99 µM)
CCCC[C@H](CN(O)C=O)C(=O)N1CC=C[C@H]1C(=O)Nc1ccc(Cl)cc1 | 8 µg/mL (≈ 20.3 µM) | 2 µg/mL (≈ 5.08 µM) | 1 µg/mL (≈ 2.54 µM) | 4 µg/mL (≈ 10.2 µM) | > 64 µg/mL | > 64 µg/mL
CCCC[C@H](CN(O)C=O)C(=O)N1CC=C[C@H]1C(=O)Nc1ccccc1Br | 32 µg/mL (≈ 73 µM) | 4 µg/mL (≈ 9.13 µM) | 1 µg/mL (≈ 2.28 µM) | 8 µg/mL (≈ 18.3 µM) | > 64 µg/mL | > 64 µg/mL
CCCC[C@H](CN(O)C=O)C(=O)N1CC=C[C@H]1C(=O)Nc1cccc(Br)c1 | 8 µg/mL (≈ 18.3 µM) | 1 µg/mL (≈ 2.28 µM) | 0.125 µg/mL (≈ 0.285 µM) | 1 µg/mL (≈ 2.28 µM) | 64 µg/mL (≈ 146 µM) | 16 µg/mL (≈ 36.5 µM)
CCCC[C@H](CN(O)C=O)C(=O)N1CC=C[C@H]1C(=O)Nc1ccc(Br)cc1 | 4 µg/mL (≈ 9.13 µM) | 1 µg/mL (≈ 2.28 µM) | 0.5 µg/mL (≈ 1.14 µM) | 2 µg/mL (≈ 4.56 µM) | > 64 µg/mL | > 64 µg/mL
CCCC[C@H](CN(O)C=O)C(=O)N1CC=C[C@H]1C(=O)Nc1ccccc1Cl | 0.5 µg/mL (≈ 1.27 µM) | 2 µg/mL (≈ 5.08 µM) | 0.25 µg/mL (≈ 0.635 µM) | 1 µg/mL (≈ 2.54 µM) | > 64 µg/mL | 64 µg/mL (≈ 162 µM)
CCCC[C@H](CN(O)C=O)C(=O)N1CC=C[C@H]1C(=O)Nc1ccc(F)cc1 | 2 µg/mL (≈ 5.3 µM) | 2 µg/mL (≈ 5.3 µM) | 1 µg/mL (≈ 2.65 µM) | 4 µg/mL (≈ 10.6 µM) | > 64 µg/mL | 64 µg/mL (≈ 170 µM)
CCCC[C@H](CN(O)C=O)C(=O)N1CC=C[C@H]1C(=O)Nc1ccc([N+](=O)[O-])cc1 | 0.5 µg/mL (≈ 1.24 µM) | 2 µg/mL (≈ 4.95 µM) | 0.5 µg/mL (≈ 1.24 µM) | 0.5 µg/mL (≈ 1.24 µM) | > 64 µg/mL | 32 µg/mL (≈ 79.1 µM)
CCCC[C@H](CN(O)C=O)C(=O)N1CC=C[C@H]1C(=O)Nc1ccc(OC)cc1 | 0.5 µg/mL (≈ 1.28 µM) | 2 µg/mL (≈ 5.14 µM) | 1 µg/mL (≈ 2.57 µM) | 2 µg/mL (≈ 5.14 µM) | > 64 µg/mL | > 64 µg/mL
CCCC[C@H](CN(O)C=O)C(=O)N1CC=C[C@H]1C(=O)Nc1nnc(C(F)(F)F)s1 | 32 µg/mL (≈ 73.5 µM) | 16 µg/mL (≈ 36.7 µM) | 8 µg/mL (≈ 18.4 µM) | 16 µg/mL (≈ 36.7 µM) | > 64 µg/mL | > 64 µg/mL
CCCC[C@H](CN(O)C=O)C(=O)N1CC=C[C@H]1C(=O)N[C@@H](C)c1ccccc1 | 4 µg/mL (≈ 10.3 µM) | 16 µg/mL (≈ 41.3 µM) | 8 µg/mL (≈ 20.6 µM) | 8 µg/mL (≈ 20.6 µM) | > 64 µg/mL | > 64 µg/mL
CCCC[C@H](CN(O)C=O)C(=O)N1CC=C[C@H]1C(=O)N[C@H](C)c1ccccc1 | 4 µg/mL (≈ 10.3 µM) | 16 µg/mL (≈ 41.3 µM) | 2 µg/mL (≈ 5.16 µM) | 4 µg/mL (≈ 10.3 µM) | > 64 µg/mL | > 64 µg/mL
CCCC[C@H](CN(O)C=O)C(=O)N1CC=C[C@H]1C(=O)Nc1ccccc1 | 4 µg/mL (≈ 11.1 µM) | 8 µg/mL (≈ 22.3 µM) | 1 µg/mL (≈ 2.78 µM) | 2 µg/mL (≈ 5.56 µM) | > 64 µg/mL | 64 µg/mL (≈ 178 µM)
CCCC[C@H](CN(O)C=O)C(=O)N1CCC[C@H]1C(=O)Nc1ccc(F)c[n+]1[O-] | 0.25 µg/mL (≈ 0.631 µM) | 1 µg/mL (≈ 2.52 µM) | 0.5 µg/mL (≈ 1.26 µM) | 0.5 µg/mL (≈ 1.26 µM) | 64 µg/mL (≈ 161 µM) | 64 µg/mL (≈ 161 µM)
O=C(O)c1cn(C2CC2)c2cc(N3CCNCC3)c(F)cc2c1=O [CIPROFLOXACIN] | 0.5 µg/mL (≈ 1.51 µM) | 0.5 µg/mL (≈ 1.51 µM) | 1 µg/mL (≈ 3.02 µM) | 0.25 µg/mL (≈ 0.754 µM) | < 0.0312 µg/mL | < 0.0312 µg/mL
CC(=O)NC[C@H]1CN(c2ccc(N3CCOCC3)c(F)c2)C(=O)O1 [LINEZOLID] |  |  |  | 0.5 µg/mL (≈ 1.48 µM) | > 64 µg/mL | > 64 µg/mL
CC1(C)S[C@@H]2[C@H](NC(=O)Cc3ccccc3)C(=O)N2[C@H]1C(=O)O [PENICILLIN G] | 0.0625 µg/mL (≈ 0.187 µM) | 1 µg/mL (≈ 2.99 µM) | 64 µg/mL (≈ 191 µM) | 2 µg/mL (≈ 5.98 µM) | > 64 µg/mL | > 64 µg/mL
CN[C@H](CC(C)C)C(=O)N[C@H]1C(=O)N[C@@H](CC(N)=O)C(=O)N[C@H]2C(=O)N[C@H]3C(=O)N[C@H](C(=O)N[C@H](C(=O)O)c4cc(O)cc(O)c4-c4cc3ccc4O)[C@H](O)c3ccc(c(Cl)c3)Oc3cc2cc(c3O[C@@H]2O[C@H](CO)[C@@H](O)[C@H](O)[C@H]2O[C@H]2C[C@](C)(N)[C@H](O)[C@H](C)O2)Oc2ccc(cc2Cl)[C@H]1O [VANCOMYCIN] |  |  |  |  | > 64 µg/mL | > 64 µg/mL

Source: ChEMBL document CHEMBL1158632, “Design, synthesis, and antibacterial activity of 2,5-dihydropyrrole formyl hydroxyamino derivatives as novel peptide deformylase inhibitors” (2010)
